# Experimental data pooled from the literature.
Compound,test,system,conditions,measurement,result
O=c1c2c([nH]c3ccc(Oc4ccc(OC(F)(F)F)cc4)cc13)CCCC2,metabolic stability,"mouse, liver microsomes","1 µM, pH 7.4",microsomal CLint,39 µL/min/mg
Cc1cc(S(=O)(=O)N[C@]2(C)C[C@H](N3CCN(CC4CCN(c5ccc6c(c5F)n(C)c(=O)n6C5CCC(=O)NC5=O)CC4)CC3)C2)ccc1Nc1ncc(C(F)(F)F)c(N2CCC[C@](C)(O)C2)n1 (some centres unmarked),,"rat, plasma","intravenous, 2 mg/kg",Vd,42 L/kg
CN(C)CCOc1ccc2c(=O)c3c([nH]c2c1)CCCC3,metabolic stability,"mouse, liver microsomes","1 µM, pH 7.4",microsomal CLint,40.4 µL/min/mg
CC(C)n1ncc2c(C(=O)NCC(C)(C)N(C)C)cc(C3CC3)nc21,metabolic stability,"mouse, liver microsomes",,scaled CLint,120 mL/min/kg
CNS(=O)(=O)c1ccc(Nc2ncc(C(F)(F)F)c(N3CCC(C)(O)CC3)n2)c(C)c1,,"rat, plasma","intravenous, 2 mg/kg",Vd,3 L/kg
O=c1c2ccc(OCc3ccc(C(F)(F)F)cc3)cc2[nH]c2cc(Cl)cc(F)c12,metabolic stability,"mouse, liver microsomes","1 µM, pH 7.4",microsomal CLint,6.76 µL/min/mg
CC(C)n1ncc2c(C(=O)NC(C)(C)CN)cc(C3CC3)nc21,metabolic stability,"mouse, liver microsomes",,scaled CLint,75.6 mL/min/kg
C[C@H]1Oc2cc(cnc2N)-c2c(nn(C)c2C#N)CN(C)C(=O)c2ccc(F)cc21,,"male Sprague-Dawley rat, plasma","oral, 10 mg/kg, single dose",Vd/F,37 L/kg
CCC(F)(F)c1cc(N2C(=O)NC(C)(C)C2=O)ccc1F,metabolic stability,"mouse, liver microsomes",,microsomal CLint,7 µL/min/mg
O=c1c2ccc(OCc3cccc(C(F)(F)F)c3)cc2[nH]c2ccc(Cl)c(F)c12,metabolic stability,"mouse, liver microsomes","1 µM, pH 7.4",microsomal CLint,0.59 µL/min/mg
Cc1cc(S(=O)(=O)NC2CC(N3CCN(CC4CCN(c5ccc(NC6CCC(=O)NC6=O)cc5C)CC4)CC3)C2)ccc1Nc1ncc(C(F)(F)F)c(N2CCC[C@](C)(O)C2)n1 (some centres unmarked),,"rat, plasma","intravenous, 2 mg/kg",Vd,9 L/kg
CC1(C)NC(=O)N(c2ccc(F)c(S(C)(=O)=O)c2)C1=O,metabolic stability,"mouse, liver microsomes",,microsomal CLint,< 7 µL/min/mg
CNCCNC(=O)c1cc(C(C)C)nc2c1cnn2C(C)C,metabolic stability,"mouse, liver microsomes",,scaled CLint,694 mL/min/kg
Cc1cc(S(=O)(=O)NC2CC(N3CCN(CC4CCN(c5cccc6c5n(C)c(=O)n6C5CCC(=O)NC5=O)CC4)C4(CC4)C3)C2)ccc1Nc1ncc(C(F)(F)F)c(N2CCC[C@](C)(O)C2)n1 (some centres unmarked),,"rat, plasma","intravenous, 2 mg/kg",Vd,82 L/kg
